PGC1a acetyl up = raises PGC1a acetylation signal in U2OS cells. U2OS PGC1a acetylation AlphaScreen, overnight. activation, % at 15.6 µM. 350,000 tested, 0.21% active;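 active means every replicate reaching activation of at least 50%, whatever the mean replicate activation; inconclusive means replicates that disagree or another doubt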;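 further: hits raise the AlphaScreen acetylation signal above neutral controls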
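detection = AlphaScreen lysate read | assay system = U2OS cells expressing flag-PGC1a plus GCN5 | input = 7000 cells/well | dosing = one concentration | times = compound overnight at 37 °C, each detection step 1 h RT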
G6PC hep suppr = PGC-1a acetylation activators affecting G6PC expression in hepatocytes; shares compounds with PGC1a acetyl up; primary mouse hepatocytes, G6PC mRNA qPCR, forskolin; G6PC suppression (normalized activity, % of positive control; higher = more suppression), % at 26 µM; 240 tested, under 10 active;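 active means dose curves showing G6PC suppression whose half-maximal dose is at most twice the top valid dose; inconclusive means flat curves with moderate negative activity, or unreliable fits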;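 further: G6PC expression relative to GAPDH housekeeping gene as delta delta Ct; 0% = median of neutral control wells and 100% = median of positive control wells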
Hep PCK1 suppr = hepatocyte PCK1 expression change via PGC-1a acetylation activation | shares compounds with PGC1a acetyl up | primary mouse hepatocytes, PCK1 mRNA qPCR, forskolin-stimulated | PCK1 expression decrease, unspecified at 26 µM | 230 tested, under 10 active | AID 743465;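 active means compounds lowering PCK1 expression whose fitted half-maximal concentration is at most twice the top tested dose; inconclusive means flat fit with moderate opposite-direction effect, or poor fit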;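 further: values are delta delta Ct of PCK1 relative to GAPDH; higher delta delta Ct means lower PCK1 expression so positive values indicate hits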
Hep PGC-1a down = PGC-1a acetylation activator altering hepatocyte PGC-1a expression; shares compounds with PGC1a acetyl up; max activity (PGC-1a expression decrease), %; 240 tested, under 10 active; primary mouse hepatocytes, PGC-1a mRNA qPCR, forskolin; top dose 26 µM;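 active means compound lowering PGC-1a expression with fitted half-maximal concentration at most twice its top tested dose; inconclusive means flat curve with moderate opposite-direction effect, or poor fit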;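 further: 0% = neutral control wells median and 100% = positive control wells median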
Active calls of the source: *; i = inactive; ? = inconclusive; nt = no result given; [ ] = remark or other dose. These entries were drawn from the full list.

SMILES	PGC1a acetyl up	others
CC1CC(NS(=O)(=O)c2cccs2)CC(C)(C)C1 (stereo not drawn)	265*	G6PC hep suppr=99;Hep PCK1 suppr=69;Hep PGC-1a down=157
Clc1ccc(-c2csc(N3CCSCC3)n2)cc1	-45	G6PC hep suppr=-18;Hep PCK1 suppr=-17;Hep PGC-1a down=29
N#Cc1ccc(CCc2ccccc2)[nH]c1=O	-43
CCN(CC(=O)NCc1ccc(Cl)cc1)C(=O)CSCC(=O)Nc1ccc(C)cc1	?	G6PC hep suppr=-12;Hep PCK1 suppr=34;Hep PGC-1a down=60
COCCCNC(=O)c1ccc(CSCc2ccc(C)cc2)o1	-46
C[C@@H]1CN([C@@H](C)CO)C(=O)c2cc(C#CC3CCCC3)cnc2O[C@H]1CN(C)C(=O)Nc1ccccc1	-45
COc1ccc(NC(=O)N[C@@H]2CC[C@H](CCn3cc(-c4ccccc4F)nn3)O[C@H]2CO)cc1	-62
Cn1nc(-c2ccccn2)nc2c(=O)n(C)c(=O)nc1-2	-80
Cn1c(=O)c2cc(S(=O)(=O)NCCC(=O)NCc3ccccc3Cl)ccc2n(C)c1=O	-47
CC1CCN(S(=O)(=O)c2ccc(Oc3ccc([N+](=O)[O-])cc3)cc2)CC1	-54
CC(C)(C)c1ccc(O)c(O)c1	-47
C[C@H]1CN([C@@H](C)CO)C(=O)CCCn2nncc2CO[C@@H]1CN(C)C(=O)Nc1ccc2c(c1)OCO2	-49
O=c1[nH][nH]c(-c2ccccc2)c1C=Nc1ccccc1Cl	-41
O=C(c1ccco1)N1CCN(c2nnc(-c3ccccc3)c3ccccc23)CC1	?	G6PC hep suppr=43;Hep PCK1 suppr=18;Hep PGC-1a down=?
CC(=O)c1cccc(-c2ccnc3c2CC(C(=O)Nc2ccc4c(c2)OCO4)O3)c1 (stereo not drawn)	58*
O=C1C(Cl)=C(Nc2ccc3cn[nH]c3c2)C(=O)c2ccccc21	-55
O=C(NCc1ccc(Cl)cc1)C1CCC(CNc2c(N3CCCC3)c(=O)c2=O)CC1 (stereo not drawn)	-43	G6PC hep suppr=7;Hep PCK1 suppr=43;Hep PGC-1a down=44
C[C@@H]1CN([C@@H](C)CO)C(=O)Cc2cc(NC(=O)Cc3ccccc3)ccc2O[C@H]1CN(C)C(=O)Nc1ccccc1	-49	G6PC hep suppr=-3[23.5 µM];Hep PCK1 suppr=17[23.5 µM];Hep PGC-1a down=32
Cc1ccc(C)c(N2CCN(C(=O)CCCOc3cc(=O)n(C)c4ccccc34)CC2)c1	128*
O=C(NC1CCCCC1)c1cccnc1C(=O)O	-51	G6PC hep suppr=40;Hep PCK1 suppr=13;Hep PGC-1a down=69
CCOc1ccc(N2C(=O)CC(Cc3ccc(Br)cc3)C2=O)cc1 (stereo not drawn)	-71
CCn1cnc2cc(NCc3ccc(N(C)C)cc3)ccc21	-40	G6PC hep suppr=243;Hep PGC-1a down=?
Cc1ccc(NC(=O)c2sccc2SCc2cccc(C(F)(F)F)c2)cc1	?	G6PC hep suppr=-22;Hep PCK1 suppr=76;Hep PGC-1a down=141
N#Cc1cccc(-c2ccc([C@@H]3[C@@H]4CN(S(=O)(=O)c5ccc(-c6ccccc6)cc5)C[C@H]3N4)cc2)c1	-93
C[C@H]1CN([C@@H](C)CO)C(=O)c2cccc(NC(=O)c3cnccn3)c2O[C@H]1CN(C)Cc1ccc(C(=O)Nc2ccccc2N)cc1	203*	G6PC hep suppr=-39;Hep PCK1 suppr=-7.5;Hep PGC-1a down=93
SMILES	PGC1a acetyl up	others
Cc1cc(C)c(C#N)c(N2CCN(c3ccccc3)CC2)n1	-49
CCCCCOC(=O)Cc1c(O)c2ccccc2n(C)c1=O	-43	G6PC hep suppr=-30;Hep PCK1 suppr=-16;Hep PGC-1a down=-27
O=C(NC1CCCC1)C(c1ccncc1)N(Cc1ccccc1F)C(=O)c1csnn1 (stereo not drawn)	-47
C[C@@H]1CN([C@H](C)CO)C(=O)c2cc(NC(=O)Cc3cn(C)c4ccccc34)ccc2O[C@@H]1CN(C)C(=O)Nc1ccccc1	-108
CC(C)C(=O)Nc1cccc(NC(=S)NC(=O)c2ccc([N+](=O)[O-])cc2)c1	-48
C[C@H]1CN([C@@H](C)CO)C(=O)c2cccc(NS(=O)(=O)c3ccc(F)cc3)c2O[C@H]1CN(C)Cc1ccc(C(F)(F)F)cc1	-55	G6PC hep suppr=23;Hep PCK1 suppr=37;Hep PGC-1a down=89
C[C@H]1CN([C@@H](C)CO)C(=O)c2cc(/C=C/c3ccccc3)cnc2O[C@H]1CN(C)C(=O)CN(C)C	-53
C[C@@H]1CN([C@@H](C)CO)C(=O)c2c(c3ccccc3n2C)-c2ccccc2CO[C@@H]1CN(C)C(=O)Nc1ccccc1C(F)(F)F	74*	G6PC hep suppr=5;Hep PCK1 suppr=39;Hep PGC-1a down=86
Cc1cc(C)c2nc(N(CCCN(C)C)C(=O)c3ccc(S(=O)(=O)N4CCCCCC4)cc3)sc2c1	64*	G6PC hep suppr=i;Hep PCK1 suppr=183;Hep PGC-1a down=41
C=C[C@H]1C(C(=O)OCC)=CC[C@@H](c2ccccc2)N1S(=O)(=O)c1ccc(C)cc1	?	G6PC hep suppr=-62;Hep PCK1 suppr=?;Hep PGC-1a down=57
C[C@@H]1CN([C@@H](C)CO)C(=O)c2cc(NC(=O)Nc3cccc4ccccc34)ccc2O[C@@H](C)CCCCO[C@H]1CN(C)C(=O)NC1CCCCC1	-42
CCOC(=O)C1(Cc2ccccc2)CCN(Cc2cccc(OC)c2O)CC1	84*	G6PC hep suppr=20;Hep PCK1 suppr=39;Hep PGC-1a down=?
Cc1c(C(=O)OCC(=O)c2c(N)n(CC(C)C)c(=O)n(C)c2=O)oc2ccccc12	64*	G6PC hep suppr=66;Hep PCK1 suppr=81;Hep PGC-1a down=9
O=C(COc1ccccc1)N1CCN=C1SCc1ccccc1	-43
C[C@H]1CN([C@@H](C)CO)C(=O)c2cc(-c3cncnc3)cnc2O[C@@H]1CN(C)C(=O)c1cccc(F)c1	-51
Cc1ccccc1S(=O)(=O)N[C@@H]1CC[C@@H](CCn2cc(Cc3ccccc3)nn2)O[C@H]1CO	-61
O=C(C(Cc1ccccc1)n1cccc1)N1CCN(c2ccccc2)CC1 (stereo not drawn)	?	G6PC hep suppr=-81;Hep PCK1 suppr=-4.9;Hep PGC-1a down=29
Cc1cccc(-n2c(CNC(=O)c3cccc([N+](=O)[O-])c3C)n[nH]c2=S)c1	-46
COc1ccc(-c2nc(N)c(C#N)c(-c3cccnc3)c2C)cc1	?	G6PC hep suppr=2;Hep PCK1 suppr=7.5;Hep PGC-1a down=40
COc1cc(/C=C2\SC(=O)NC2=O)ccc1Oc1ccc([N+](=O)[O-])cn1	-42
Cn1ncc(Cl)c1C(=O)Nc1sc2c(c1C(N)=O)CCC2	59*	G6PC hep suppr=16;Hep PCK1 suppr=-10;Hep PGC-1a down=39
COc1cc(-c2cnc3c(NC(C)=O)cc(-c4ccccc4CN(C)C)cn23)cc(OC)c1OC	?	G6PC hep suppr=505;Hep PCK1 suppr=84;Hep PGC-1a down=55
O=C(c1ccccc1Nc1ccc(SC(F)F)cc1)N1CCCCCC1	53*	G6PC hep suppr=-38;Hep PCK1 suppr=11;Hep PGC-1a down=84
CCOC(=O)C(NC(=O)c1ccccc1OCC)(Nc1ncccn1)C(F)(F)F (stereo not drawn)	70*
O=C(Nc1cccc(NC(=O)c2cccs2)c1)c1ccc([N+](=O)[O-])o1	94*
SMILES	PGC1a acetyl up	others
Cc1ccc(S(=O)(=O)N2CCN(C(=O)CSc3nc4ccccc4c(=O)[nH]3)CC2)c(C)c1	-44
O=C(Nc1ccccc1)C1=C[C@@H](c2ccc(C(F)(F)F)cc2)C[C@@H](OCc2ccc(CO)cc2)O1	63*	G6PC hep suppr=16;Hep PCK1 suppr=35;Hep PGC-1a down=27
COC(c1ccccc1)c1nnc(CCC(=O)N(C)C(C2CC2)C2CC2)o1 (stereo not drawn)	-42
COc1cccc(N2C(=NC(=O)c3ccccc3)SC3CS(=O)(=O)CC32)c1 (stereo not drawn)	-41
Cc1ccc(S(=O)(=O)N[C@@H]2CC[C@@H](CCNC(=O)c3ccccc3F)O[C@H]2CO)cc1	-49
COc1ccc2c(-c3ccccc3)cc(=O)[nH]c2c1	-42
C[C@@H]1CN([C@@H](C)CO)C(=O)c2cc(NC(=O)CCCN(C)C)ccc2O[C@@H](C)CCCCO[C@@H]1CN(C)Cc1ccc(C(F)(F)F)cc1	-110
Cc1nc(N2CCN(S(=O)(=O)c3ccc(F)cc3)CC2)c2c(-c3cccs3)csc2n1	83*	G6PC hep suppr=307;Hep PCK1 suppr=369;Hep PGC-1a down=176

Screening data from PubChem BioAssay.
